# Screening data as filed in PubChem.
# NTR1 ag = agonists of human NTR1, primary screen, imaging, U2OS cells, beta-arrestin-GFP, high content; NTR1-U2OS beta-arrestin-GFP spot imaging, agonist mode; activation, % at 20 µM; actives 0.17% (n = 330,000);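 active means activation at or above 40% of the spot to cytoplasm intensity ratio, with at least 20 cells analyzed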;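 further: 0% = DMSO without peptide and 100% = 100 nM NTR1 peptide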
# HTR2A ag = mouse Htr2a agonists via beta-arrestin recruitment, primary screen, cell-based, luminescence | activation, % at 7.6 µM | actives 0.66% (n = 360,000) | CHO-K1 mHTR2A beta-arrestin complementation; percent of 30 µM serotonin response | 5-hydroxytryptamine receptor 2A (Mus musculus), P35363;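 active means activation above a run cutoff, the mean activation of all tested compounds plus 3 SD, cut at about 14% in these data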;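 further: 0% = plate median of compound wells and 100% = 30 µM serotonin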
# Hep lipid drop = inhibitors of hepatocyte lipid droplet formation, primary screen, imaging, high-throughput imaging, BODIPY stain | AML12 mouse hepatocytes, oleate lipid droplets | inhibition, % at 6.5 µM | actives 0.4% (n = 240,000) | AID 1656, 2009;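 active means lipid droplet intensity inhibited by at least 50%, with more than 500 cells counted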
#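 Test system: AML12 hepatocytes (mouse); reagent: oleate loading, 100 µM; dosing: one dose, 6.5 µM compound; incubation: overnight exposure; signal: fluorescence imaging, 20x objective, two fields per well; read-out basis: % inhibition of corrected integrated BODIPY droplet signal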
# MC4R antag cAMP = MC4R antagonists of cAMP signaling, primary screen, cell-based, TR-FRET, antagonist arm of biased-ligand search. Melanocortin receptor 4 (Homo sapiens), P32245. MC4R-expressing cells, MTII-stimulated cAMP, LANCE TR-FRET. inhibition, % at 6.5 µM. actives 0.48% (n = 360,000);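 active means inhibition above its plate's cutoff, the mean of tested wells on that plate plus 3 SD, cut at about 29% in these data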;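 further: 0% = Melanotan II alone and 100% = Melanotan II plus saturating MCL0020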
# Target sequence (P32245 whole entry, looked up): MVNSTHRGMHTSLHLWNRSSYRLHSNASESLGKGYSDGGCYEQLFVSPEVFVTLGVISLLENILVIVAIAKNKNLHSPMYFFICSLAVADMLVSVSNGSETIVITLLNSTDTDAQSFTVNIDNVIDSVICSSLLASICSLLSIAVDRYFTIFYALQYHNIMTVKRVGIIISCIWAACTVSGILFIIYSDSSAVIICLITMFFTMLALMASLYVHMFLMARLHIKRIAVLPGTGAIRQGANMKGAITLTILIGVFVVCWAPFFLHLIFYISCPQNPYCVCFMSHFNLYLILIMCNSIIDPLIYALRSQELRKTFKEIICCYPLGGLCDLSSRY
#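 System: U2OS cells stably expressing human melanocortin 4 receptor (MC4R). Reagent: Melanotan II challenge after compound preincubation. Doses: 6.5 µM. Times: 30-min compound, 1-h challenge, 1-h detection, room temperature. Measured by: TR-FRET with Eu-cAMP and labeled anti-cAMP, 671 nm. Replicates: singlicate.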
# PREPL inh = PREPL enzyme inhibitors, primary screen, biochemical, fluorescence polarization. recombinant PREPL, fluorescence polarization activity-based probe. inhibition, % at 5.96 µM. actives 0.68% (n = 320,000); in the data active means inhibition above about 43%;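 further: 0% = enzyme with DMSO and 100% = wells lacking enzyme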
# MC4R barr agon = MC4R agonists recruiting beta-arrestin, primary screen, cell-based, luminescence, agonist arm of biased-ligand search. Melanocortin receptor 4 (Homo sapiens), P32245. U2OS MC4R beta-arrestin complementation; percent of melanotan II response, DMSO zero. activation, % at 8.9 µM. actives 0.98% (n = 360,000). AID 540308, 2011;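 active means activation above a per-plate cutoff, the mean activation of sample wells on that plate plus 3 SD, cut at about 8% in these data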
# cAMP nonselect = nonselective cAMP signaling inhibitors, parental cells, counter-screen for MC4R biased antagonist project, cell-based, TR-FRET, U2OS, forskolin, triplicate. inhibition, % at 6.5 µM. shares compounds with MC4R antag cAMP. LANCE TR-FRET. actives 26% (n = 1,600). AID 602193, 2012;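 active means mean inhibition over triplicates above the low-control well mean plus 3 SD, set per campaign, cut at about 13% in these data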;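 further: signal is single emission at 671 nm which falls as cellular cAMP rises; 0% = forskolin-stimulated wells and 100% = buffer without forskolin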
# MC4R cAMP antag = MC4R cAMP antagonists, retest, confirmation, cell-based, TR-FRET; shares compounds with MC4R antag cAMP; MC4R-expressing cells, MTII-stimulated cAMP; inhibition, % at 6.5 µM; actives 27% (n = 1,600); AID 602195, 2012; in the data active means inhibition above about 29%;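 further: 0% = agonist stimulated wells alone and 100% = agonist stimulated wells plus saturating reference antagonist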
# * marks the source's active call; other numbers are inactive results; · = not tested or not shown; + = active, no number. This is a sample that favours compounds with a hit; in the whole collection about 2.7% have one here.
SMILES,NTR1 ag,HTR2A ag,Hep lipid drop,MC4R antag cAMP,PREPL inh,MC4R barr agon,cAMP nonselect,MC4R cAMP antag
CCN1C(=O)[C@@H]2[C@@H]3CN(S(=O)(=O)c4ccc(C)cc4)[C@@H](c4ccccc4Cl)[C@@H]3C(=O)C[C@@H]2C1=O,·,0,·,·,·,·,·,·
Cc1cc(N2CCN(C)CC2)nc(=S)[nH]1,0,1,17,29*,1,-1,0,-4
COc1ccc(CN2CCN(S(=O)(=O)c3ccc(NC(C)=O)cc3)CC2)c(OC)c1OC,0,-2,-19,31*,14,1,0,9
O=S(CC(O)c1ccccc1)c1ccccc1 (configuration not stated),·,-4,·,-2,·,0,·,·
COc1cc(CN2CCCC(N3CCN(c4ccc(F)cc4)CC3)C2)ccc1F (configuration not stated),2,-13,-9,30*,-1,1,0,5
Cc1cc(-c2ccccc2)c2c(n1)sc1c(O)cc(=O)[nH]c12,2,·,0,·,10,·,·,·
O=C(Nc1ccccc1)OC1CCC2CC1CCC2OC(=O)Nc1ccccc1 (configuration not stated),6,-5,1,32*,-5,1,2,32*
CCOC(=O)N1CCN(C(=O)c2cc3c(-c4cccc(OC)c4)nn(C)c3s2)CC1,3,6,-3,30*,-7,0,5,15
C#CCOc1ccc(/C=C2/C(=O)N(c3ccc(S(N)(=O)=O)cc3)N=C2C)cc1OC,·,0,·,15,·,-1,·,·
COC(=O)c1cc(C(=O)OC)[nH]n1,1,-4,-5,14,-4,-2,·,·
C/C(CC(=O)Nc1ccc(Cl)c(Cl)c1)=N\NC(=O)Cc1ccccc1,-5,-5,-3,3,-32,-2,·,·
O=C(COC(=O)[C@H](Cc1ccccc1)NC(=O)c1ccco1)NC(c1ccccc1)c1ccccc1,2,0,11,32*,-19,0,20*,36*
COc1ccc(Br)cc1CN(C)C(=O)CNC(=O)c1ccc2ccccc2c1,4,1,28,-4,-46,3,·,·
Cc1c(C(=O)Nc2ccc(N3CCOCC3)cc2)oc2ccccc12,2,-7,·,-2,13,0,·,·
Cc1cc(C)nc(Nc2nc(C(N)Cc3ccc(F)cc3)cs2)n1 (configuration not stated),·,-4,·,-3,·,1,·,·
O=C(Nc1ccc(F)cc1)c1cc(-c2ccccn2)nc2c(Cl)cccc12,8,2,-54,30*,-3,1,35*,42*
Cc1ccc(N=N/C(=C\O)C(=O)c2ccc(Cl)cc2)cc1,11,10,5,-5,-2,2,·,·
COc1cc(/C=C2/CCc3ccccc3C2=O)cc(OC)c1OC,4,-1,-12,-1,7,-1,·,·
Cc1cccn2c(=O)c3cc(C(=O)NCc4ccco4)c(=N)n(CCc4ccccc4)c3nc12,16,-4,29,21,15,0,·,·
O=c1c(=Nc2ccccc2O)c(=O)c2ccccc12,0,0,-12,34*,2,-2,4,-1
Cc1nc(Cl)nc(N(C)c2ccccc2)c1[N+](=O)[O-],4,-1,-3,36*,-8,-4,22*,6
Cc1c(Br)c([N+](=O)[O-])nn1CC(=O)N1CCc2ccccc21,-1,-2,3,30*,6,0,-1,4
CCC(=O)Nc1ccc(-c2nnc(-c3ccccc3)o2)cc1,0,1,·,-2,0,-2,·,·
CCN(CC)c1ccc(C(=C2C=CC(=[N+](CC)CC)C=C2)c2ccccc2)cc1,·,-4,·,64*,·,-3,34*,67*
CC(C)C(=O)N1CCC2(CC1)Oc1ccc(Cl)cc1C(=O)C21CC(c2ccccc2)=NO1 (configuration not stated),11,0,·,29*,1,-2,2,14
SMILES,NTR1 ag,HTR2A ag,Hep lipid drop,MC4R antag cAMP,PREPL inh,MC4R barr agon,cAMP nonselect,MC4R cAMP antag
O=C(O)c1ccccc1C(=O)c1cccc2c(Br)cccc12,·,-2,·,+,·,-3,+,+
O=C(NC1=NCCS1)c1ccc(Cl)c(S(=O)(=O)N2CCCC2)c1,0,6,-2,32*,5,1,5,1
CCn1cc(S(=O)(=O)Nc2ccc(Cl)cc2F)cn1,0,6,16,3,7,-2,·,·
COc1cc(C(=O)NC(=S)Nc2ccc(Cc3ccncc3)cc2)cc(OC)c1OC,12,4,4,12,-18,-2,·,·
CCC1NC(=S)NC(C)=C1C(=O)c1ccccc1 (configuration not stated),1,5,-8,21,16,0,·,·
CC(=O)c1sc(C(C)(C)C)cc1NC(=O)c1ccccc1C(=O)O,0,2,-13,36*,10,-1,32*,56*
CC(=O)NC(CC(=O)OCC(=O)c1c(N)n(C)c(=O)n(C)c1=O)c1ccccc1 (configuration not stated),1,0,2,30*,15,-2,7,5
O=C(CNC(=O)/C(=C\c1ccc(Br)cc1)NC(=O)c1ccccc1)OCc1ccccc1,22,2,5,40*,-2,-3,19*,48*
Cn1c(N)c(C(=O)COC(=O)CC2CC3CCC2C3)c(=O)n(C)c1=O (configuration not stated),1,1,9,4,-1,-2,·,·
COc1cccc(-c2ccc3ncnc(NCc4cccs4)c3c2)c1,1,1,·,3,14,0,·,·
O=C(/C=C/c1ccc(S(=O)(=O)NCc2ccco2)cc1)N1CCN(c2ccccc2)CC1,1,-3,10,31*,4,1,1,-4
